{
  "source": "ChEMBL document CHEMBL3351740",
  "about": "“Identification of a novel aminotetralin class of HDAC6 and HDAC8 selective inhibitors” (J Med Chem, 2014)",
  "key": {"Liver": {"system": "Liver", "assay": "Stability in mouse liver microsomes at 1 uM after 3 to 30 mins by LC-MS/MS analysis", "format": "ADME", "how_it_was_run": "(§1)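 Liver microsomes at 0.5 mg/mL (human or mouse) in 100 mM potassium phosphate, pH 7.4, with 1 μM compound, prewarmed 10 min at 37 °C. Reaction started with NADPH (10 mM) and stopped at 0, 3, 6, 9, 15 and 30 min with ice-cold methanol holding tolbutamide internal standard. Centrifuged 10 min at 4 °C; supernatant analysed by LC-MS/MS.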"}, "Liver microsome": {"system": "Liver microsome", "assay": "Stability in human liver microsomes at 1 uM after 3 to 30 mins by LC-MS/MS analysis", "format": "ADME", "how_it_was_run": "as §1"}},
  "data": [
    {"smiles": "O=C(NO)c1ccc2c(c1)C[C@H](Nc1nccc(-c3cccnc3)n1)CC2", "values": [
      {"measurement": "Stability", "setting": "Liver", "value": "Stable"},
      {"measurement": "Stability", "setting": "Liver microsome", "value": "Stable"}
    ]}
  ]
}
